Several values for one entry are separate records, joined by “and”; a condition that tells them apart may be missing. Identical values can stand only once.
System: Fibroblast
Assay: Multiplex assay against human fibroblast
Assay type: toxicity, cell-based
In short: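 On a CQ1 microscope at 37°C and 5% CO2, live cells were imaged after compound addition. They had been stained at seeding with Hoechst33342, BioTracker Green Microtubule Cytoskeleton Dye, MitoTracker Red and Annexin V Alexa Fluor 680. CellPathfinder machine-learning gating assigned cells to Hoechst high-intensity objects or normal cells, normal cells to healthy, pyknosed or fragmented nuclei, and pyknosed cells to mitotic or apoptotic. Tubulin, mitochondrial-mass and membrane-permeability phenotypes are per cents of healthy-nucleus cells.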

[1] = 12 h, 10 µM, compound concentration 10 uM, replicate 1
[2] = 12 h, 10 µM, compound concentration 10 uM, replicate 2
[3] = 24 h, 10 µM, compound concentration 10 uM, replicate 1
[4] = 24 h, 10 µM, compound concentration 10 uM, replicate 2
[5] = 12 h, 1 µM, compound concentration 1 uM, replicate 1
[6] = 12 h, 1 µM, compound concentration 1 uM, replicate 2
[7] = 24 h, 1 µM, compound concentration 1 uM, replicate 1
[8] = 24 h, 1 µM, compound concentration 1 uM, replicate 2

Q: How did the “Population Apoptotic (%)” value [1] turn out when `COc1cc(N2CCC(N3CCN(C)CC3)CC2)ccc1Nc1ncnc(Nc2ccccc2S(=O)(=O)C(C)C)n1` [ASP-3026] was run?
A: Its value is 72% and 66%.

Q: And the “Population Fragmented Nuclei (%)” value [1]?
A: Its value is 30% and 23%.

Q: And the “Population Healthy Nuclei (%)” value [1]?
A: The value was 55% and 60%.

Q: What about the “Population Hoechst High Intensity Objects (%)” value [1] of the same molecule?
A: The value was 14% and 18%.

Q: What about the “Population Membrane Permeable-Phenotype (%)” value [1] of the same molecule?
A: Its value is 11% and 9%.

Q: What about the “Population Mitochondria Different-Phenotype (%)” value [1] of the same molecule?
A: The value was 6% and 7%.

Q: What about the “Population Mitotic Cells (%)” value [1] of the same molecule?
A: The value was 27% and 33%.

Q: And the “Population Normal (%)” value [1]?
A: Its value is 85% and 81%.

Q: And the “Population Pyknosed Nuclei (%)” value [1]?
A: The value was 13% and 16%.

Q: And the “Total Cell Count” value [1]?
A: Its value is 252 and 249.

Q: What about the “Population Apoptotic (%)” value [2] of the same molecule?
A: Its value is 80% and 100%.

Q: And the “Population Fragmented Nuclei (%)” value [2]?
A: The value was 66% and 72%.

Q: What about the “Population Healthy Nuclei (%)” value [2] of the same molecule?
A: Its value is 24% and 21%.

Q: What about the “Population Hoechst High Intensity Objects (%)” value [2] of the same molecule?
A: Its value is 38% and 53%.

Q: And the “Population Membrane Permeable-Phenotype (%)” value [2]?
A: Its value is 8% and 18%.

Q: And the “Population Mitochondria Different-Phenotype (%)” value [2]?
A: The value was 16% and 0%.

Q: And the “Population Mitotic Cells (%)” value [2]?
A: Its value is 20% and 0%.

Q: What about the “Population Normal (%)” value [2] of the same molecule?
A: The value was 61% and 46%.

Q: What about the “Population Pyknosed Nuclei (%)” value [2] of the same molecule?
A: The value was 10% and 5%.

Q: What about the “Total Cell Count” value [2] of the same molecule?
A: The value was 81 and 110.

Q: What about the “Population Apoptotic (%)” value [3] of the same molecule?
A: Its value is 79%.

Q: What about the “Population Fragmented Nuclei (%)” value [3] of the same molecule?
A: The value was 38% and 22%.

Q: What about the “Population Healthy Nuclei (%)” value [3] of the same molecule?
A: The value was 50% and 63%.

Q: And the “Population Hoechst High Intensity Objects (%)” value [3]?
A: Its value is 18% and 16%.

Q: What about the “Population Membrane Permeable-Phenotype (%)” value [3] of the same molecule?
A: Its value is 15% and 7%.

Q: And the “Population Mitochondria Different-Phenotype (%)” value [3]?
A: The value was 1% and 3%.

Q: What about the “Population Mitotic Cells (%)” value [3] of the same molecule?
A: Its value is 20%.

Q: What about the “Population Normal (%)” value [3] of the same molecule?
A: Its value is 81% and 83%.

Q: And the “Population Pyknosed Nuclei (%)” value [3]?
A: The value was 11% and 14%.

Q: What about the “Total Cell Count” value [3] of the same molecule?
A: The value was 260 and 264.

Q: What about the “Population Apoptotic (%)” value [4] of the same molecule?
A: Its value is 50% and 100%.

Q: And the “Population Fragmented Nuclei (%)” value [4]?
A: Its value is 76% and 67%.

Q: And the “Population Healthy Nuclei (%)” value [4]?
A: The value was 18% and 28%.

Q: And the “Population Hoechst High Intensity Objects (%)” value [4]?
A: The value was 45% and 53%.

Q: And the “Population Membrane Permeable-Phenotype (%)” value [4]?
A: Its value is 14% and 26%.

Q: What about the “Population Normal (%)” value [4] of the same molecule?
A: Its value is 54% and 46%.

Q: What about the “Population Pyknosed Nuclei (%)” value [4] of the same molecule?
A: Its value is 5% and 3%.

Q: And the “Total Cell Count” value [4]?
A: Its value is 70 and 112.

Q: How did the “Population Apoptotic (%)” value [5] turn out when `C=CCn1c(=O)c2cnc(Nc3ccc(N4CCN(C)CC4)cc3)nc2n1-c1cccc(C(C)(C)O)n1` [ADAVOSERTIB] was run?
A: Its value is 69%.

Q: And the “Population Fragmented Nuclei (%)” value [5]?
A: Its value is 28%.

Q: What about the “Population Healthy Nuclei (%)” value [5] of the same molecule?
A: Its value is 62%.

Q: What about the “Population Hoechst High Intensity Objects (%)” value [5] of the same molecule?
A: Its value is 15%.

Q: And the “Population Membrane Permeable-Phenotype (%)” value [5]?
A: Its value is 7%.

Q: And the “Population Mitochondria Different-Phenotype (%)” value [5]?
A: Its value is 4%.

Q: And the “Population Mitotic Cells (%)” value [5]?
A: Its value is 30%.

Q: And the “Population Normal (%)” value [5]?
A: The value was 84%.

Q: What about the “Population Pyknosed Nuclei (%)” value [5] of the same molecule?
A: Its value is 8%.

Q: And the “Population Tubulin-Different-Phenotype (%)” value [5]?
A: The value was 6%.

Q: And the “Total Cell Count” value [5]?
A: The value was 178.

Q: What about the “Population Apoptotic (%)” value [6] of the same molecule?
A: Its value is 50%.

Q: And the “Population Fragmented Nuclei (%)” value [6]?
A: Its value is 48%.

Q: What about the “Population Healthy Nuclei (%)” value [6] of the same molecule?
A: Its value is 37%.

Q: What about the “Population Hoechst High Intensity Objects (%)” value [6] of the same molecule?
A: The value was 35%.

Q: And the “Population Membrane Permeable-Phenotype (%)” value [6]?
A: The value was 9%.

Q: What about the “Population Mitochondria Different-Phenotype (%)” value [6] of the same molecule?
A: The value was 19%.

Q: What about the “Population Mitotic Cells (%)” value [6] of the same molecule?
A: The value was 50%.

Q: What about the “Population Normal (%)” value [6] of the same molecule?
A: The value was 64%.

Q: And the “Population Pyknosed Nuclei (%)” value [6]?
A: The value was 14%.

Q: What about the “Population Tubulin-Different-Phenotype (%)” value [6] of the same molecule?
A: Its value is 19%.

Q: And the “Total Cell Count” value [6]?
A: Its value is 87.

Q: What about the “Population Apoptotic (%)” value [1] of the same molecule?
A: The value was 44%.

Q: What about the “Population Fragmented Nuclei (%)” value [1] of the same molecule?
A: The value was 29%.

Q: And the “Population Healthy Nuclei (%)” value [1]?
A: The value was 46%.

Q: And the “Population Hoechst High Intensity Objects (%)” value [1]?
A: Its value is 14%.

Q: And the “Population Membrane Permeable-Phenotype (%)” value [1]?
A: The value was 8%.

Q: And the “Population Mitochondria Different-Phenotype (%)” value [1]?
A: The value was 5%.

Q: And the “Population Mitotic Cells (%)” value [1]?
A: Its value is 55%.

Q: What about the “Population Normal (%)” value [1] of the same molecule?
A: Its value is 85%.

Q: And the “Population Pyknosed Nuclei (%)” value [1]?
A: The value was 24%.

Q: What about the “Population Tubulin-Different-Phenotype (%)” value [1] of the same molecule?
A: The value was 23%.

Q: And the “Total Cell Count” value [1]?
A: The value was 218.

Q: And the “Population Apoptotic (%)” value [2]?
A: The value was 75%.

Q: And the “Population Fragmented Nuclei (%)” value [2]?
A: Its value is 55%.

Q: And the “Population Healthy Nuclei (%)” value [2]?
A: Its value is 36%.

Q: And the “Population Hoechst High Intensity Objects (%)” value [2]?
A: Its value is 41%.

Q: And the “Population Membrane Permeable-Phenotype (%)” value [2]?
A: The value was 17%.

Q: And the “Population Mitochondria Different-Phenotype (%)” value [2]?
A: Its value is 23%.

Q: And the “Population Mitotic Cells (%)” value [2]?
A: Its value is 25%.

Q: What about the “Population Normal (%)” value [2] of the same molecule?
A: The value was 58%.

Q: And the “Population Pyknosed Nuclei (%)” value [2]?
A: Its value is 8%.

Q: What about the “Population Tubulin-Different-Phenotype (%)” value [2] of the same molecule?
A: The value was 35%.

Q: What about the “Total Cell Count” value [2] of the same molecule?
A: The value was 81.

Q: What about the “Population Apoptotic (%)” value [7] of the same molecule?
A: Its value is 83%.

Q: And the “Population Fragmented Nuclei (%)” value [7]?
A: The value was 27%.

Q: And the “Population Healthy Nuclei (%)” value [7]?
A: Its value is 60%.

Q: What about the “Population Hoechst High Intensity Objects (%)” value [7] of the same molecule?
A: Its value is 18%.

Q: And the “Population Membrane Permeable-Phenotype (%)” value [7]?
A: Its value is 6%.

Q: And the “Population Mitochondria Different-Phenotype (%)” value [7]?
A: Its value is 9%.

Q: And the “Population Mitotic Cells (%)” value [7]?
A: The value was 16%.

Q: And the “Population Normal (%)” value [7]?
A: Its value is 81%.

Q: And the “Population Pyknosed Nuclei (%)” value [7]?
A: The value was 11%.

Q: What about the “Population Tubulin-Different-Phenotype (%)” value [7] of the same molecule?
A: The value was 7%.

Q: What about the “Total Cell Count” value [7] of the same molecule?
A: Its value is 187.

Q: And the “Population Apoptotic (%)” value [8]?
A: The value was 25%.

Q: What about the “Population Fragmented Nuclei (%)” value [8] of the same molecule?
A: The value was 51%.

Q: And the “Population Healthy Nuclei (%)” value [8]?
A: The value was 41%.

Q: And the “Population Hoechst High Intensity Objects (%)” value [8]?
A: Its value is 29%.

Q: And the “Population Membrane Permeable-Phenotype (%)” value [8]?
A: The value was 4%.

Q: What about the “Population Mitochondria Different-Phenotype (%)” value [8] of the same molecule?
A: Its value is 8%.

Q: And the “Population Mitotic Cells (%)” value [8]?
A: The value was 75%.

Q: What about the “Population Normal (%)” value [8] of the same molecule?
A: Its value is 70%.

Q: What about the “Population Pyknosed Nuclei (%)” value [8] of the same molecule?
A: The value was 6%.

Q: And the “Population Tubulin-Different-Phenotype (%)” value [8]?
A: The value was 12%.

Q: What about the “Total Cell Count” value [8] of the same molecule?
A: Its value is 82.

Q: What about the “Population Apoptotic (%)” value [3] of the same molecule?
A: The value was 56%.

Q: What about the “Population Fragmented Nuclei (%)” value [3] of the same molecule?
A: Its value is 30%.

Q: And the “Population Healthy Nuclei (%)” value [3]?
A: The value was 47%.

Q: What about the “Population Hoechst High Intensity Objects (%)” value [3] of the same molecule?
A: Its value is 20%.

Q: What about the “Population Membrane Permeable-Phenotype (%)” value [3] of the same molecule?
A: The value was 4%.

Q: And the “Population Mitochondria Different-Phenotype (%)” value [3]?
A: The value was 10%.

Q: What about the “Population Mitotic Cells (%)” value [3] of the same molecule?
A: The value was 43%.

Q: And the “Population Normal (%)” value [3]?
A: The value was 79%.

Q: What about the “Population Pyknosed Nuclei (%)” value [3] of the same molecule?
A: The value was 21%.

Q: And the “Population Tubulin-Different-Phenotype (%)” value [3]?
A: The value was 21%.

Q: And the “Total Cell Count” value [3]?
A: Its value is 241.

Q: What about the “Population Apoptotic (%)” value [4] of the same molecule?
A: The value was 100%.

Q: What about the “Population Fragmented Nuclei (%)” value [4] of the same molecule?
A: Its value is 61%.

Q: What about the “Population Healthy Nuclei (%)” value [4] of the same molecule?
A: The value was 35%.

Q: And the “Population Hoechst High Intensity Objects (%)” value [4]?
A: The value was 29%.

Q: What about the “Population Membrane Permeable-Phenotype (%)” value [4] of the same molecule?
A: The value was 9%.

Q: What about the “Population Mitochondria Different-Phenotype (%)” value [4] of the same molecule?
A: Its value is 9%.

Q: What about the “Population Mitotic Cells (%)” value [4] of the same molecule?
A: Its value is 0%.

Q: What about the “Population Normal (%)” value [4] of the same molecule?
A: Its value is 70%.

Q: What about the “Population Pyknosed Nuclei (%)” value [4] of the same molecule?
A: Its value is 3%.

Q: And the “Population Tubulin-Different-Phenotype (%)” value [4]?
A: Its value is 28%.

Q: What about the “Total Cell Count” value [4] of the same molecule?
A: The value was 84.
